Assay results from ChEMBL document CHEMBL1156462, “Seco-pregnane steroids target the subgenomic RNA of alphavirus-like RNA viruses” (Proc Natl Acad Sci U S A, 2007).
Activity calls are given as the source filed them. No cut-off for these calls is given here.

Legend:
[1] = tested on: Reovirus sp.; test: Antiviral activity against Reovirus in CIK cells assessed as inhibition of virus-induced cytopathogenicity; type: functional, organism-based
Outline: (§1)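 Cells seeded at 2 × 10⁵ per well 24 h before use (BHK-21 for GETV, H9 for HIV, CIK for Reovirus, 983A for adenovirus, Veto for measles virus). Infected at a dose giving 100% cytopathic effect at 3 dpi; virus premixed with compound at final 100, 50, 10, 3, 2, 1.5, 1, 0 nM. Infected and uninfected untreated controls on each plate.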

[2] = tested on: Tobacco mosaic virus; test: Decrease in TMV U1 coat protein level in TMV infected tobacco BY2 protoplast at 50 nM by Western blot analysis; type: functional, organism-based
Outline: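 BY-2 protoplasts (5 ml, 1.5 × 10⁶/ml) infected with TMV pretreated with compound; total protein extracted and coat protein detected by Western blot.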

[3] = Selectivity index, ratio of CC50 for BHK21 cells to EC50 for Sindbis virus; type: toxicity, cell-based, BHK-21; conditions: hamster, read-out: Ratio CC50/EC50
Outline: (§2)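 SINV XJ-160 at 2 × 10⁵ pfu/ml was premixed with compound for 15 min. It was then adsorbed 1 h to BHK-21 cells, MOI 0.01, in quadruplicate. Cells were washed and kept in DMEM/5% FBS at 37°C. CC50 was 50% inhibition of uninfected BHK-21 proliferation. Index = CC50/EC50.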

[4] = tested on: Sindbis virus; test: Reduction of Sindbis virus infection-induced mortality rate in newborn BALB/c mouse assessed as mouse survival at 100 mg/kg administered 1 hr before viral infection; type: functional, organism-based; set-up: dose 100 mg/kg
Outline: (§3)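 Newborn BALB/c mice (2–3 days old, ≈2 g), 11 per group, given 20 μl compound at 100 mg/kg BW 1 or 4 h before intracerebral inoculation with 20 μl medium containing 100 × LD₅₀ SINV. Survivors counted at 3, 4, 5, 6 and 7 days after inoculation.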

[5] = Selectivity index, ratio of CC50 for hamster BHK21 cells to EC50 for Sindbis virus XJ160; type: toxicity, cell-based, BHK-21; conditions: read-out: Ratio CC50/EC50; outline: as §2
[6] = tested on: Sindbis virus; test: Decrease in 26S sgRNA level in Sindbis virus XJ160 infected BHK21 cells after 3 hrs postinfection; type: functional, organism-based; conditions: BHK-21
Outline: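 BHK-21 cells infected with SINV XJ-160 premixed with compound at MOI 10 in quadruplicate. Viral RNAs quantified at 3 hpi by Northern blot, with β-actin RNA as loading comparison.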

[7] = tested on: Sindbis virus; test: Antiviral activity against Sindbis virus XJ160 in BHK21 cells assessed as reduction of virus-induced cytopathic effect after 24 hrs; type: functional, organism-based; conditions: BHK-21
Outline: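 SINV XJ-160 (2 × 10⁵ pfu/ml, thrice plaque-purified) treated with compound for 15 min, adsorbed 1 h to BHK-21 cells at MOI 0.01 in quadruplicate; washed, fresh DMEM with 5% FBS added, cells kept at 37°C, 5% CO₂. Cytopathic morphology scored by light microscopy at 24 hpi.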

[8] = tested on: Tobacco mosaic virus; test: Inhibition of TMV U1 multiplication in tobacco BY2 protoplast at 10 nM assessed as local lesion size on Chenopodium quinoa leaves by local lesion assay; type: functional
[9] = tested on: Sindbis virus; test: Reduction of Sindbis virus infection-induced mortality rate in newborn BALB/c mouse assessed as survivors at 100 mg/kg administered 1 hr before infection after 7 days; type: functional
Outline: (§4)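 Newborn BALB/c mice, 2–3 days old, ≈2 g, received 20 μl compound at 100 mg/kg BW 1 or 4 h before intracerebral inoculation with 20 μl containing 100 × LD50 SINV. There were 11 mice per group, with survivors counted at 3, 4, 5, 6 and 7 days.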

[10] = Selectivity index, ratio of CC50 for BHK21 cells to EC50 for Getah virus; type: toxicity, cell-based, BHK-21; conditions: hamster, read-out: Ratio CC50/EC50
Outline: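 Getah virus was tested on BHK-21 cells seeded at 2 × 10⁵ per well 24 h before use, infected at a dose giving 100% CPE at 3 dpi. Compound was premixed with virus at final 100–0 nM. EC50 was taken as 50% inhibition of cytopathogenicity. Index = 50% cytotoxicity concentration/EC50.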

[11] = tested on: Sindbis virus; test: Decrease in 26S sgRNA level in Sindbis virus XJ160 infected BHK21 cells after 24 hrs postinfection; type: functional, organism-based; conditions: BHK-21
[12] = tested on: Getah virus; test: Antiviral activity against Getah virus in BHK21 cells assessed as inhibition of virus-induced cytopathogenicity; type: functional, organism-based; conditions: BHK-21; outline: as §1
[13] = tested on: Measles morbillivirus; test: Antiviral activity against measles virus in Veto cells assessed as inhibition of virus-induced cytopathogenicity; type: functional, organism-based; outline: as §1
[14] = tested on: Sindbis virus; test: Antiviral activity against Sindbis virus in BHK21 cells assessed as inhibition of virus-induced cytopathogenicity; type: functional, organism-based; conditions: BHK-21
[15] = tested on: Tobacco mosaic virus; test: Inhibition of TMV U1 multiplication in tobacco BY2 protoplast at 40 nM assessed as inhibition of local lesions on Chenopodium quinoa leaves by local lesion assay after 3 days postinfection; type: functional; conditions: U1, 72 h
Outline: (§5)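 TMV premixed with compound at a range of concentrations used to inoculate tobacco BY-2 protoplasts; virus multiplication then assayed by counting local lesions on the local lesion host Chenopodium quinoa.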

[16] = tested on: Tobacco mosaic virus; test: Inhibition of TMV U1 replication in tobacco BY2 protoplast by local lesion assay using Chenopodium quinoa leaves; type: functional, organism-based; outline: as §5
[17] = tested on: Sindbis virus; test: Reduction of Sindbis virus infection-induced mortality rate in newborn BALB/c mouse assessed as survivors at 100 mg/kg administered 4 hrs before infection after 7 days; type: functional; outline: as §4
[18] = tested on: Tobacco mosaic virus; test: Inhibition of TMV U1 multiplication in tobacco BY2 protoplast at 20 nM assessed as inhibition of local lesions on Chenopodium quinoa leaves by local lesion assay after 3 days postinfection; type: functional; conditions: U1, 72 h; outline: as §5
[19] = tested on: Sindbis virus; test: Reduction of Sindbis virus infection-induced mortality rate in newborn BALB/c mouse assessed as mouse survival at 100 mg/kg administered 4 hrs before viral infection; type: functional, organism-based; set-up: dose 100 mg/kg; outline: as §3
[20] = Cytotoxicity against hamster BHK21 cells; type: cell-based, Mesocricetus auratus, BHK-21
[21] = tested on: Eastern equine encephalitis virus; test: Antiviral activity against Eastern equine encephalitis virus in BHK21 cells assessed as inhibition of virus-induced cytopathogenicity; type: functional, organism-based; conditions: BHK-21
[22] = tested on: Tobacco mosaic virus; test: Inhibition of TMV U1 multiplication in tobacco BY2 protoplast at 30 nM assessed as local lesion size on Chenopodium quinoa leaves by local lesion assay; type: functional
[23] = tested on: Hepatitis C virus; test: Antiviral activity against HCV in human H9 cells assessed as inhibition of virus-induced cytopathogenicity; type: functional, organism-based, Hepacivirus hominis
[24] = tested on: Influenza A virus; test: Antiviral activity against influenza A virus in Madin-Darby kidney cells assessed as inhibition of virus-induced cytopathogenicity; type: functional, organism-based
Outline: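 Influenza A virus was tested on Madin–Darby canine kidney cells seeded at 2 × 10⁵ per well 24 h before use. Infection used the dose causing 100% CPE at 3 dpi. Compound was premixed with virus at final 100–0 nM (8 levels). Uninfected and virus-only controls were included per plate. Read-out was 50% inhibition of cytopathogenicity.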

[25] = tested on: Tobacco mosaic virus; test: Inhibition of coat protein sgRNA accumulation in TMV U1 infected Nicotiana tabacum cv K326 plant leaves at 50 nM by Northern blot; type: functional, organism-based
Outline: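 N. tabacum cv. K326 leaves inoculated with TMV with or without 50 nM compound; inoculated and upper uninoculated leaves collected at 5 dpi. TRIzol total RNA probed with CP gene sequence by Northern blot, 28S rRNA as loading control.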

[26] = tested on: Tobacco mosaic virus; test: Inhibition of TMV U1 multiplication in tobacco BY2 protoplast at 50 nM assessed as local lesion size on Chenopodium quinoa leaves by local lesion assay; type: functional
[27] = tested on: Human immunodeficiency virus; test: Antiviral activity against HIV in human H9 cells assessed as inhibition of virus-induced cytopathogenicity; type: functional, organism-based; conditions: Human immunodeficiency virus 1, H9; outline: as §1

With `CO[C@@H]1C[C@H](O[C@H]2CC[C@@]3(C)C(=CC[C@H]4C(=O)OC5CO[C@]6(C)OC=C(CC[C@@H]43)[C@H]56)C2)O[C@H](C)[C@H]1O[C@H]1C[C@H](O)[C@H](O[C@@H]2C[C@@H](OC)[C@H](O[C@@H]3O[C@H](CO)[C@@H](O[C@@H]4O[C@H](CO)[C@@H](O)[C@H](O)[C@H]4O)[C@H](O)[C@H]3O)[C@@H](C)O2)[C@@H](C)O1` (some centres not stated) [PANICULATUMOSIDE C] the EC50 [1] was over 25000 nM, the Activity [2] was “Active” and the selectivity ratio [3] was 11000. For the same compound, the Activity [4] was “Toxic”, the selectivity ratio [5] was 11000 and the Activity [6] was “Dose-dependent effect”. For the same compound, the Activity [7] was “Dose-dependent effect”, the Activity [8] was 2.4 mm and the Activity [9] was 100%. For the same compound, the selectivity ratio [10] was 16500, the Activity [11] was “Active” and the EC50 [12] was 1 nM. The EC50 [13] was over 25000 nM, the EC50 [14] was 1.5 nM and the inhibition at 0.04 µM [15] was 93%. For the same compound, the IC50 [16] was 25 nM, the Activity [17] was 30% and the inhibition at 0.02 µM [18] was 40%. For the same compound, the Activity [19] was “Toxic”, the CC50 [20] was 16500 nM and the EC50 [21] was 2 nM. It also gave an Activity [22] of 1.1 mm, an EC50 [23] of over 25000 nM and an EC50 [24] of over 20000 nM. The Activity [25] was “Active”, the Activity [26] was 0 mm and the EC50 [27] was over 25000 nM.
